Source: PubChem BioAssay (Sanford-Burnham Center for Chemical Genomics)
hIAP block – human IAP inhibition; P09923; purified IAP, CDP-Star luminescence, 30 min; inhibition, % at 10 µM; 330,000 compounds, 0.12% hits; AID 2544;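 active means inhibition reaching a set limit with compound at 10 µM in the primary screen, cut at about 35% in these data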;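 further: plate controls were DMSO wells with enzyme for no effect and no-enzyme buffer wells for full effect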
Target sequence (P09923 whole entry, looked up): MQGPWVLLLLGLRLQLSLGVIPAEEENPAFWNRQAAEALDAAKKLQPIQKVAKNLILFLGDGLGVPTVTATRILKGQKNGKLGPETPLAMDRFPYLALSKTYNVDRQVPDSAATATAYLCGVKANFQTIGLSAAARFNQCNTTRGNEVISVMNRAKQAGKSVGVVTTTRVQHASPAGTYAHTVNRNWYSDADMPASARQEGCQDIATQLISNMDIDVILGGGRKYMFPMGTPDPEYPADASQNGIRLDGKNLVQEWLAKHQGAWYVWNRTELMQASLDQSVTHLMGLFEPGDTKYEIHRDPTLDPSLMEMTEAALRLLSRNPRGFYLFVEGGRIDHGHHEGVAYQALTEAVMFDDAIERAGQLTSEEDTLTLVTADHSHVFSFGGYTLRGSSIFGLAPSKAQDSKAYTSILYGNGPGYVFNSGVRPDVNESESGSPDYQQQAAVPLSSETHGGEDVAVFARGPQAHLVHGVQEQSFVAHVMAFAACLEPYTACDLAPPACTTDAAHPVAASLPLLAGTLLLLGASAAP
bIAP act – increases bovine intestinal alkaline phosphatase activity; 200,000 compounds, 0.17% hits; AID 1016; purified bovine IAP, CDP-star luminescence, 30 min; stronger effect = higher value; fold of DMSO-control signal, blank-subtracted; activation factor at 20 µM;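 active means activation factor of 2 or more at 20 µM, a signal rise over negative controls twice the positive control's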
mIAP inh – blocks mouse intestinal alkaline phosphatase | purified mouse IAP, CDP-Star luminescence, 30 min | inhibition, % at 10 µM | 330,000 compounds, 0.2% hits | AID 2806;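 active means inhibition of at least 40% at 10 µM in the primary screen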;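 further: plate controls were DMSO with enzyme for no effect and no enzyme wells for full effect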
bIAP inhibitor – intestinal alkaline phosphatase (bovine) inhibition. inhibition, % at 20 µM. AID 1019. 190,000 tested, under 10 active. purified bovine IAP, CDP-star luminescence, 30 min;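 active means over 50% inhibition of intestinal alkaline phosphatase at 20 µM in the single-dose screen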
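Incubation: 30 min reaction at room temperature / Material: purified bovine intestinal alkaline phosphatase (IAP) enzyme / Input: enzyme at 1/65,000,000 dilution / Dosing: 20 µM single dose / Signal: CDP-star luminescence signal / Reagent: CDP-star chemiluminescent phosphatase substrate, 30 µM final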
mIAP act – mouse IAP activation; muIAP, CDP-Star luminescence, 30 min; stronger effect = higher value; 1 = vehicle-only enzyme signal, 0 = enzyme-free wells; activation factor at 10 µM; 330,000 compounds, 0.24% hits;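 active means activation factor of at least 2 at 20 µM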
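also added = chemiluminescent substrate CDP-Star | test system = mouse IAP enzyme | signal = chemiluminescence readout | compound = DMSO-dissolved test compounds | incubation = 30 min at room temperature | benchmarks = DMSO wells, no-enzyme wells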
hIAP act – increases human intestinal alkaline phosphatase activity | purified human IAP, CDP-Star luminescence, 30 min; stronger effect = higher value; 1 = vehicle-only enzyme, 0 = enzyme-free background | P09923 | 330,000 compounds, 0.16% hits | activation factor at 10 µM;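 active means activation factor of the enzyme at least 2-fold when tested at 20 µM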
hIAP act confirm – human IAP activation confirmation; purified IAP, CDP-Star luminescence, 30 min; stronger effect = lower value; AID 434926; 880 compounds, 10% hits; shares compounds with hIAP act; activation (%Activity, negative = activation), % at 8.3 µM;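 active means at least twofold enzyme activation in any of six single-dose repeats, which the averaged readout prints as negative percent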
* marks the source's active call; other numbers are inactive results. Shown are actives, neighbours in structure and some others; about 0.79% of the full set was active somewhere.

`Cc1ccc(S(=O)(=O)Nc2nc3ccccc3nc2NCc2ccco2)cc1` gave hIAP block -112, bIAP act 1, mIAP inh 4, bIAP inhibitor 5, mIAP act 0.96, hIAP act 2.1* and hIAP act confirm 19.
Screening COc1cc(SC)ccc1C(=O)OCC(=O)N1CC(=O)Nc2ccccc21 returned hIAP block 1, mIAP inh -9, mIAP act 1.1 and hIAP act 0.99.
For COc1ccc(NC(=O)N/C=C/c2ccc(Cl)cc2)cc1 the results were hIAP block -12, bIAP act 1, mIAP inh -9, bIAP inhibitor -3, mIAP act 1.1 and hIAP act 1.1.
`Cc1cc(/C=N/NC(N)=S)c(O)c(/C=N/NC(N)=S)c1` gave hIAP block -178, mIAP inh 19, mIAP act 0.81, hIAP act 2.8* and hIAP act confirm -56.
For COc1cc(/C=C2/C(=O)N(c3cccc(Br)c3)N=C2C)cc(OC)c1O the results were hIAP block 36*, mIAP inh 24, mIAP act 0.77, hIAP act 0.64 and hIAP act confirm -2.
For COc1ccc(NC(=S)NC(=O)/C=C/c2ccco2)c(OC)c1 the results were hIAP block 11, mIAP inh 9, mIAP act 0.91 and hIAP act 0.89.
Screening CCOC(=O)COn1c(-n2nc(C)cc2C)nc2ccccc2c1=O returned hIAP block -6, mIAP inh 10, mIAP act 0.9 and hIAP act 1.1.
CC(NC(=S)NC1CCCCC1)c1ccccc1 (stereo not given) was read as hIAP block 4, mIAP inh -17, mIAP act 1.2 and hIAP act 0.96.
For CC(=O)c1cccc(CN2CCC(C(=O)Nc3cccc(-c4ccn[nH]4)c3)CC2)c1 the results were hIAP block -4, mIAP inh -19, mIAP act 1.2 and hIAP act 1.
Cc1ccc(NC(=S)NNC(=O)c2nnn(-c3ccccc3)c2C)cc1 was read as hIAP block -118, bIAP act 1, mIAP inh 11, bIAP inhibitor 5, mIAP act 0.89, hIAP act 2.2* and hIAP act confirm 24.
Screening Cc1ccccc1/C=N/n1c(-c2cc(-c3ccccc3)n[nH]2)n[nH]c1=S returned hIAP block -104, mIAP inh -1, mIAP act 1, hIAP act 2* and hIAP act confirm -3.
For CCOCc1c(C(=O)OCC(=O)Nc2ccccc2C(N)=O)oc2ccccc12 the results were hIAP block 17, mIAP inh 5, mIAP act 0.95 and hIAP act 0.83.
For C[C@@H]1C=C[C@](Cc2ccccc2)(C(=O)NCCc2c[nH]c3ccccc23)N1C(=O)c1ccccc1 the results were hIAP block 7, bIAP act 2.1*, mIAP inh -28, bIAP inhibitor -111, mIAP act 1.3 and hIAP act 0.93.
COC(=O)CCC(=O)Nc1ccc2oc3c(c2c1)CCCC3 was read as hIAP block 42*, mIAP inh 11, mIAP act 0.89, hIAP act 0.58 and hIAP act confirm -39.
COC(=O)Cc1ccc(NC(=S)NCCSc2ccc(C)cc2)cc1 was read as hIAP block 1, bIAP act 0.8, mIAP inh -69, bIAP inhibitor 18, mIAP act 1.7 and hIAP act 0.99.
For COc1ccc(/C=N/NC(=O)c2cnccn2)cc1O the results were hIAP block -12, bIAP act 1, mIAP inh -2, bIAP inhibitor -1, mIAP act 1 and hIAP act 1.1.
For COc1ccc(S(=O)(=O)n2cccc2)cc1 the results were hIAP block -24, mIAP inh -2, mIAP act 1 and hIAP act 1.2.
